The structures appear in SMILES notation. Peptide text beside a SMILES is read from it. * marks the point of attachment. Hydrocinnamoyl = O=C(CCc1ccccc1)*; Myristoyl = CCCCCCCCCCCCCC(=O)*; Morpholide = C1CN(*)CCO1; Cbz = O=C(OCc1ccccc1)*; NHBn = c1ccc(CN*)cc1; NHNH2 = NN*

For this experiment, the species on record is Rattus norvegicus. Nature of the experiment: Inhibition of rat recombinant Rab geranylgeranyltransferase at 100 uM in presence of canine Rab7 and rat REP1 NBD-FPP based continuous fluorimetric assay. The method, boiled down:
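Continuous fluorometric assay in 96/384-well format: 3 μM Rab7, 3 μM REP1, 9 μM NBD-FPP and 400 nM RabGGTase, with or without inhibitor. […] IC50 was calculated from three independent measurements.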
One may read the inhibition as the relative decrease from the control value, in per cent. On to `CCC/C=C\c1ccccc1/C=C/C(=O)N[C@H](Cc1ccc(O)cc1)C(=O)N(C)[C@@H](Cc1ccc(OC)cc1)C(=O)N(C)[C@@H](Cc1ccccc1)C(=O)OCc1c[nH]c(=O)[nH]c1=O`, for which the inhibition came out at 75%. With `CCCCCCCCCCC(=O)N[C@@H](Cc1c[nH]cn1)C(=O)N[C@@H](Cc1ccccc1)C(=O)N[C@@H](Cc1ccc(O)cc1)C(=O)NCC(O)CO` (stereo partly specified) the figure was 53%; with `COC(=O)[C@H](CCC(N)=O)NC(=O)[C@H](Cc1ccccc1)NC(=O)[C@@H](NC(=O)/C=C/c1ccccc1)[C@@H](C)O`, 92%. For `O=C(CNC(=O)[C@H](Cc1ccc(O)cc1)NC(=O)c1coc(-c2ccccc2)n1)N[C@@H](Cc1c[nH]cn1)C(=O)O`, the inhibition turned out to be 86%. As to `NCCOC(=O)[C@H](Cc1ccc(O)cc1)NC(=O)CCNC(=O)[C@H](Cc1c[nH]cn1)NC(=O)OCc1ccccc1`, the inhibition came to 100%. Turning to `CC(=O)Nc1cc(C(=O)N2CCC[C@H]2C(=O)N[C@@H](C(=O)N[C@@H](CCC(=O)O)C(=O)Nc2ccc(F)c(Cl)c2)C(C)C)ccc1[N+](=O)[O-]`, the inhibition was 109%.

As for `C[C@@H](NC(=O)CCc1ccccc1)C(=O)N[C@@H](Cc1ccccc1)C(=O)N[C@@H](CCC(N)=O)C(N)=O`, the inhibition is 95%. For the compound `O=C(CNC(=O)[C@H](Cc1c[nH]cn1)NC(=O)OCc1ccccc1)N[C@@H](Cc1ccc(O)cc1)C(=O)c1nc2ccccc2[nH]1`, the inhibition amounted to 66%.

Regarding `CC(C)C[C@H](NC(=O)[C@H](CO)NC(=O)[C@H](Cc1ccccc1)NC(=O)/C=C/c1ccc(F)cc1)C(=O)O`, the inhibition was found to be 71%.

Regarding `COC(=O)[C@H](Cc1ccc(O)cc1)NC(=O)[C@H](Cc1ccc(O)cc1)NC(=O)[C@H](Cc1ccc(O)cc1)NC(=O)c1ccc(F)cc1F`, the inhibition turned out to be 79%. As for `CON(C)C(=O)[C@H](CCC(N)=O)NC(=O)[C@H](Cc1ccccc1)NC(=O)[C@@H](NC(=O)C(Br)C(Br)c1ccccc1)[C@@H](C)O` (stereo partly specified), the inhibition was found to be 102%.

On to `CCCCCCCCCCCOc1ccc(C(=O)N[C@@H](Cc2c[nH]cn2)C(=O)N[C@@H](Cc2ccc(O)cc2)C(=O)N[C@@H](Cc2ccccc2)C(=O)NC2CCCCC2)cc1`, for which the inhibition stood at 56%. Turning to `CON(C)C(=O)[C@H](Cc1ccc(O)cc1)NC(=O)CNC(=O)[C@H](Cc1ccc(O)cc1)NC(=O)c1ccc(F)cc1`, the inhibition amounted to 84%.

Turning to `CCCCCCCCCCCCCCCC(=O)N[C@@H](Cc1ccc(O)cc1)C(=O)N[C@@H](Cc1ccc(O)cc1)C(=O)N[C@@H](Cc1ccc(O)cc1)C(=O)Nc1ccc(F)cc1F`, the inhibition came out at 82%. With `NC(=O)CC[C@H](NC(=O)[C@H](Cc1ccccc1)NC(=O)CNC(=O)CCc1ccccc1)C(=O)NCc1ccccc1` (Hydrocinnamoyl-Gly-Phe-Gln-NHBn) the figure was 85%. With `CC(C)[C@H](NC(=O)c1coc(-c2ccccc2)n1)C(=O)NCC(=O)N[C@@H](Cc1c[nH]cn1)C(=O)Nc1ccc(F)cc1F` the figure was 55%; with `COC(=O)[C@H](CO)NC(=O)CNC(=O)[C@H](Cc1ccccc1)NC(=O)c1csc(-c2cccs2)n1`, 123%. With `COC(=O)[C@H](CCC(N)=O)NC(=O)[C@H](Cc1ccccc1)NC(=O)[C@H](CO)NC(=O)CCc1ccccc1` (Hydrocinnamoyl-Ser-Phe-Gln-OMe) the figure was 76%; with `CCC(C)OC(=O)[C@H](CCC(N)=O)NC(=O)[C@H](Cc1ccccc1)NC(=O)[C@@H](C)NC(=O)CCc1ccccc1` (stereo partly specified), 83%; with `CCCCCCCCCCCCCCCC(=O)N[C@@H](Cc1ccc(O)cc1)C(=O)N[C@@H](Cc1ccc(O)cc1)C(=O)N[C@@H](Cc1ccc(O)cc1)C(=O)NCc1ccc(F)cc1F`, 92%.

In the case of `O=C(CNC(=O)[C@H](Cc1ccc(O)cc1)NC(=O)c1ccc(F)cc1)N[C@@H](Cc1ccc(O)cc1)C(=O)O`, the inhibition is 90%. As for `O=C(CCc1ccc(F)cc1)N[C@@H](Cc1ccc(O)cc1)C(=O)NCC(=O)N[C@@H](Cc1ccc(O)cc1)C(=O)NCc1ccccc1`, the inhibition was determined as 127%. For `CC(C)C[C@H](NC(=O)[C@H](COC(C)(C)C)NC(=O)[C@H](Cc1ccccc1)NC(=O)/C=C/c1ccc(F)cc1)C(=O)O` the value was 103%; for `COC(=O)[C@H](CC(C)C)NC(=O)[C@H](CO)NC(=O)[C@H](Cc1ccccc1)NC(=O)/C=C/c1ccc(F)cc1`, 57%.

For `C[C@@H](NC(=O)CCc1ccccc1)C(=O)N[C@@H](Cc1ccccc1)C(=O)N[C@@H](CCC(=O)O)C(=O)NCCO`, the inhibition came out at 98%. With `CCC(C)OC(=O)[C@H](CCC(N)=O)NC(=O)[C@H](Cc1ccccc1)NC(=O)[C@@H](NC(=O)/C=C/c1ccccc1)[C@@H](C)O` (stereo partly specified) the figure was 87%; with `CC(C)(C)Oc1ccc(C[C@H](NC(=O)CNC(=O)[C@H](Cc2ccc(OC(C)(C)C)cc2)NC(=O)c2coc(-c3ccccc3)n2)C(=O)O)cc1`, 75%; with `CC(C)C[C@H](NC(=O)/C=C/c1ccccc1)C(=O)N[C@@H](Cc1ccc(Br)cc1)C(=O)N[C@@H](Cc1ccccc1)C(=O)OCc1ccccc1`, 55%.

Regarding `CC(C)C[C@H](NC(=O)[C@@H]1CCCN1C(=O)/C=C/c1ccccc1)C(=O)N[C@@H](Cc1ccccc1)C(=O)O`, the inhibition was 80%. Consider `CC(=O)Nc1cc(C(=O)N2CCC[C@@H]2C(=O)N[C@@H](C(=O)N[C@@H](CCC(N)=O)C(=O)NN)C(C)C)ccc1[N+](=O)[O-]`, for which the inhibition came out at 77%. As to `CCCCCCCCCCCCCC(=O)N[C@@H](Cc1ccc(O)cc1)C(=O)N[C@@H](Cc1ccc(O)cc1)C(=O)N[C@@H](Cc1ccc(O)cc1)C(=O)N1CCOCC1` (Myristoyl-Tyr-Tyr-Tyr-Morpholide), the inhibition is 95%.

Turning to `Nc1ccccc1NC(=O)[C@H](Cc1ccc(O)cc1)NC(=O)CCNC(=O)[C@H](Cc1c[nH]cn1)NC(=O)OCc1ccccc1`, the inhibition stood at 80%. For `CCCCCCCCCCCOc1ccc(C(=O)N[C@@H](Cc2c[nH]cn2)C(=O)N[C@@H](Cc2ccc(O)cc2)C(=O)N[C@@H](Cc2ccccc2)C(=O)N2CCOCC2)cc1` the value was 87%. With `CC(C)C[C@H](NC(=O)[C@H](CO)NC(=O)[C@H](Cc1ccccc1)NC(=O)/C=C/c1ccc(F)cc1)C(=O)NNc1ccccc1`, the inhibition stood at 95%. Regarding `O=C(N[C@@H](Cc1ccc(O)cc1)C(=O)N[C@@H](Cc1ccc(O)cc1)C(=O)N[C@@H](Cc1ccc(O)cc1)C(=O)OCCCn1ccnc1)c1ccc(F)cc1F`, the inhibition was 96%. Regarding `CCCCCCCCCCCOc1ccc(C(=O)N[C@@H](Cc2ccc(O)cc2)C(=O)N[C@@H](Cc2ccc(O)cc2)C(=O)N[C@@H](Cc2ccc(O)cc2)C(=O)Nc2ccccn2)cc1`, the inhibition was determined as 72%. Take `O=C(N[C@H](Cc1ccc(O)cc1)C(=O)N[C@@H](Cc1ccc(O)cc1)C(=O)N[C@@H](Cc1ccc(O)cc1)C(=O)O)OCc1ccccc1`: the inhibition came out at 42%. With `C[C@@H](O)[C@H](NC(=O)C(Br)C(Br)c1ccccc1)C(=O)N[C@@H](Cc1ccccc1)C(=O)N[C@@H](CCC(N)=O)C(=O)OCCCl` (stereo partly specified) the figure was 64%; with `CC#CCOC(=O)[C@H](Cc1ccccc1)NC(=O)[C@H](Cc1ccccc1)NC(=O)[C@H](CC(C)C)NC(=O)/C=C/c1ccccc1`, 61%. `O=C(N[C@@H](Cc1ccc(O)cc1)C(=O)N[C@@H](Cc1ccc(O)cc1)C(=O)N[C@@H](Cc1ccc(O)cc1)C(=O)NC1CCCCC1)c1ccc(F)cc1F`: the inhibition came to 88%. Take `O=C(N[C@@H](Cc1c[nH]cn1)C(=O)N[C@@H](Cc1ccc(O)cc1)C(=O)N[C@@H](Cc1ccccc1)C(=O)O)OCc1ccccc1` (Cbz-His-Tyr-Phe-OH): the inhibition worked out at 39%. With `COC(=O)[C@H](CO)NC(=O)[C@H](Cc1ccccc1)NC(=O)[C@H](CO)NC(=O)C(Br)C(Br)c1ccc(F)cc1` (stereo partly specified) the figure was 80%; with `CC(C)C[C@H](NC(=O)/C=C/c1ccccc1)C(=O)N[C@@H](Cc1ccccc1)C(=O)N[C@@H](Cc1ccccc1)C(=O)O`, 75%. For `CON(C)C(=O)[C@H](CCC(=O)O)NC(=O)[C@H](C)NC(=O)[C@@H](NC(=O)c1ccc(-c2ccccc2)cc1)[C@@H](C)O`, the inhibition came to 102%. Take `CCCCCCCCCCCOc1ccc(C(=O)N[C@@H](Cc2c[nH]cn2)C(=O)N[C@@H](Cc2c[nH]cn2)C(=O)N[C@@H](Cc2c[nH]cn2)C(=O)NCC(O)CO)cc1` (stereo partly specified): the inhibition is 37%. With `O=C(CNC(=O)c1csc(-c2ccccc2)n1)N[C@@H](Cc1ccccc1)C(=O)N[C@@H](Cc1c[nH]cn1)C(=O)O` the figure was 70%. As for `O=C(CCc1ccccc1)N[C@@H](CO)C(=O)N[C@@H](Cc1ccccc1)C(=O)N[C@@H](CO)C(=O)NC1CCCCC1`, the inhibition amounted to 90%. For `C[C@H](NC(=O)CCc1ccccc1)C(=O)N[C@@H](Cc1ccccc1)C(=O)N[C@@H](CCC(N)=O)C(=O)Nc1nccs1` the value was 96%; for `CCCCCCCCCCCOC(=O)[C@H](CO)NC(=O)CNC(=O)[C@H](CO)NC(=O)/C=C/c1ccc(F)cc1`, 70%. For `CCCCCCCCCCC(=O)N[C@@H](Cc1c[nH]cn1)C(=O)N[C@@H](Cc1cnc[nH]1)C(=O)N[C@@H](Cc1ccc(O)cc1)C(=O)OCCN` the value was 97%; for `CCCCCCCCCCOc1ccc(C(=O)N[C@@H](Cc2c[nH]cn2)C(=O)N[C@@H](Cc2c[nH]cn2)C(=O)N[C@@H](CO)C(=O)OCCN)cc1`, 70%. As to `CC(C)C[C@H](NC(=O)[C@H](COC(C)(C)C)NC(=O)[C@H](Cc1ccccc1)NC(=O)CCc1ccccc1)C(N)=O`, the inhibition came out at 96%.

For the compound `NNC(=O)[C@H](CO)NC(=O)CNC(=O)[C@H](CO)NC(=O)CCc1ccccc1` (Hydrocinnamoyl-Ser-Gly-Ser-NHNH2), the inhibition turned out to be 94%.

As to `O=C(/C=C/c1ccc(F)cc1)N[C@@H](CO)C(=O)N[C@@H](Cc1ccccc1)C(=O)N[C@@H](CO)C(=O)Nc1ccc(F)c(Cl)c1`, the inhibition stood at 89%.

As for `O=C(CCc1ccc(F)cc1)N[C@@H](Cc1ccc(O)cc1)C(=O)NCC(=O)N[C@@H](Cc1ccc(O)cc1)C(=O)OCCCl`, the inhibition was determined as 50%. For `CC(C)(C)Oc1ccc(C[C@H](NC(=O)CNC(=O)[C@H](CCCCN)NC(=O)c2coc(-c3ccccc3)n2)C(=O)O)cc1` the value was 93%.
